By IC50 is commonly meant the concentration that gives 50% inhibition. What is called Ki is the equilibrium dissociation constant of an inhibitor or competing ligand from its target.

Consider four molecules from article PMC4112157 (Bioorganic & medicinal chemistry, 2014).

One assay has as its target T1, s15-LOX-1 (Glycine max, UniProt P08170).
T1 sequence (P08170 1-839): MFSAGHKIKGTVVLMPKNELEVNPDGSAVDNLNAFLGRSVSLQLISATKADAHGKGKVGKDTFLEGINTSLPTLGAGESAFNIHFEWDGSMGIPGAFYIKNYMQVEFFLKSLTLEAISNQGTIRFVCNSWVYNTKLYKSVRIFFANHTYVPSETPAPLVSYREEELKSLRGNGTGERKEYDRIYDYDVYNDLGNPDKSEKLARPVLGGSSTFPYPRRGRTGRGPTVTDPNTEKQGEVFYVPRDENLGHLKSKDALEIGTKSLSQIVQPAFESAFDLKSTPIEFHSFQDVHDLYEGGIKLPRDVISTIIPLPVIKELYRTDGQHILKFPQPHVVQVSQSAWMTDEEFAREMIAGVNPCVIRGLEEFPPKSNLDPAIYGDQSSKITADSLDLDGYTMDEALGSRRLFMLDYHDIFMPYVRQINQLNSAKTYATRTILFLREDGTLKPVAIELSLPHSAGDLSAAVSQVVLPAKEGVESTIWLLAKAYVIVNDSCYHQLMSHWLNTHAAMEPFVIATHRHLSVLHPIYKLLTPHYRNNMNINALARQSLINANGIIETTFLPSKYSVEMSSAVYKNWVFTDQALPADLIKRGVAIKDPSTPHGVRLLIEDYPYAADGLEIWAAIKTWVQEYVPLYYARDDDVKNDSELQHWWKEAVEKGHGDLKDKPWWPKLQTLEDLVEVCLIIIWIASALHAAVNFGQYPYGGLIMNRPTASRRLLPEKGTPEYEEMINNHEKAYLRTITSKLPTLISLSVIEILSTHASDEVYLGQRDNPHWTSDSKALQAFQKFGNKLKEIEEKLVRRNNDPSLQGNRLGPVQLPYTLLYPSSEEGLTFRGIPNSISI
The assay is described as follows: Lipoxygenase UV-Vis-based IC50 assay, s15-LOX-1. The format is biochemical, soybean.

In the next assay the target is T2, h5-LOX (Homo sapiens, UniProt P09917).
T2 sequence (P09917 1-674): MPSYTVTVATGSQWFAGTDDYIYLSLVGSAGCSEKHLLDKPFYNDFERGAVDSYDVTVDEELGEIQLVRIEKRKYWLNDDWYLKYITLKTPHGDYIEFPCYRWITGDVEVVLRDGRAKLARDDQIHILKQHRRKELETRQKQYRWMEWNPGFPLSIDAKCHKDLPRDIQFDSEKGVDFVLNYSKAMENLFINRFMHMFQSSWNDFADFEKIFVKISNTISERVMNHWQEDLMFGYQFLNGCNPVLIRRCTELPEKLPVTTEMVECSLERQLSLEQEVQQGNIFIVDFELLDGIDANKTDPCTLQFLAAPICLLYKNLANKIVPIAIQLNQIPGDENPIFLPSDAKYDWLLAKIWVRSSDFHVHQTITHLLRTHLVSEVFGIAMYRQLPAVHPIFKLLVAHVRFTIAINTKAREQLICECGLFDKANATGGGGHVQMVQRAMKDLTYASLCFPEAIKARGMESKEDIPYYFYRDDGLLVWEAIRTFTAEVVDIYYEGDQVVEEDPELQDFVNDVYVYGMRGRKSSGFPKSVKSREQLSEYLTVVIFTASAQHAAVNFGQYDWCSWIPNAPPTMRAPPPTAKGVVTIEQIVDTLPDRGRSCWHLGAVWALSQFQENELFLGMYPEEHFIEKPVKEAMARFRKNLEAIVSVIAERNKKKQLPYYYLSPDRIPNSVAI
The assay is described as follows: Oxo-lipid substrate activity, h5-LOX. The format is biochemical. Conditions: IC50 assay conditions, 10 μM oxo-lipid, UV-Vis 234/280 nm, LC-MS.

Assay [1] deals with T3, h12-LOX (Homo sapiens, UniProt P18054).
T3 sequence (P18054 1-663): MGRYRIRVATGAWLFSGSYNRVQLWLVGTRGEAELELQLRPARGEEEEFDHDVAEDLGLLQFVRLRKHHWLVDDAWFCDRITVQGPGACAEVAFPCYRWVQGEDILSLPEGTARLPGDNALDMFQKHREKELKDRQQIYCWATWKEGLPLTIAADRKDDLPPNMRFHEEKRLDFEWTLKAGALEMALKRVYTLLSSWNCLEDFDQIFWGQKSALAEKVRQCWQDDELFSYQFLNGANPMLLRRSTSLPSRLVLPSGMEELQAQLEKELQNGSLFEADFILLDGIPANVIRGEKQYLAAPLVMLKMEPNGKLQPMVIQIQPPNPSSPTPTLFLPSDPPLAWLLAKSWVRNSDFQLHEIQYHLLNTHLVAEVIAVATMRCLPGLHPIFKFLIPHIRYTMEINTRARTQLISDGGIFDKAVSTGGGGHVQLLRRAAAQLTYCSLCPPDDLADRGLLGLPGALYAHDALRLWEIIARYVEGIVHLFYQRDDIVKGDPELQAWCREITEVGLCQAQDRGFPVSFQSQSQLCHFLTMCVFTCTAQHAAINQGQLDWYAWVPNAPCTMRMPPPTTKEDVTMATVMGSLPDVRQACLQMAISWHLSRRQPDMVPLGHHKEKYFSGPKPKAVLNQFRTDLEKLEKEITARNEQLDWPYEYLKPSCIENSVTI
The experiment in a line: Oxo-lipid substrate activity, h12-LOX. The format is biochemical.

In assay [2] the target is T4, h15-LOX-1 (Homo sapiens, UniProt P16050).
T4 sequence (P16050 1-662): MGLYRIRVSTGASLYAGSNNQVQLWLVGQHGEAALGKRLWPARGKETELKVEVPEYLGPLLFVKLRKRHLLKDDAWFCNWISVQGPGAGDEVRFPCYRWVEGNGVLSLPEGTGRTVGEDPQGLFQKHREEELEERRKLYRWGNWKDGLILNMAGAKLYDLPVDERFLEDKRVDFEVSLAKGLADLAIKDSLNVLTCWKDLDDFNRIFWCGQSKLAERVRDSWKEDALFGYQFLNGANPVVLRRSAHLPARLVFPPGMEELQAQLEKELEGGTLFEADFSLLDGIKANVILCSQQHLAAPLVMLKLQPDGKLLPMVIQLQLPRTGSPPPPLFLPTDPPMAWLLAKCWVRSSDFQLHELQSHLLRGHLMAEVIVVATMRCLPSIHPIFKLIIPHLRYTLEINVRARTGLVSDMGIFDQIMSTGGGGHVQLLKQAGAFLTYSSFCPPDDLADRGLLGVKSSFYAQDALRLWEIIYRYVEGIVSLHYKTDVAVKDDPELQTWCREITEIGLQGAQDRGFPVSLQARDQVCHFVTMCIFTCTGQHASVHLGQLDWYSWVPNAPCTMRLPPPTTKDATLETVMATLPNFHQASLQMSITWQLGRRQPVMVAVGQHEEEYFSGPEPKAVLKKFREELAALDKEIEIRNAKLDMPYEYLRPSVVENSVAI
The assay is described as follows: Oxo-lipid substrate activity, h15-LOX-1. It counts as biochemical.

The target of assay [3] is T4, h15-LOX-1. The assay is described as follows: Incubation activity assay. It counts as biochemical. The following applies: time incubation experiments.
The subject of the next assay is cytosolic calcium levels. The following applies: cited from earlier work.
A further assay addresses LOX isozymes. The experiment in a line: Lipoxygenase UV-Vis-based IC50 assay, summary over LOX isozymes. It counts as biochemical.
The target in assay [4] is T3, h12-LOX. The experiment in a line: Steady-state inhibition kinetics, h12-LOX. It counts as biochemical. The following applies: for Ki: 0.4–10 μM AA, 25 mM HEPES pH 8.0, 0.01% Triton X-100, Dixon plot and replot. The essentials: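 Enzyme added to start the reaction in a stirred cuvette containing 0.4–10 μM arachidonic acid, 25 mM HEPES (pH 8.0) and 0.01% Triton X-100. 12-HpETE formation followed at 234 nm (ε = 25,000 M−1cm−1) across substrate and inhibitor concentrations, with Dixon series at 0.6, 1, 3 and 9 μM AA. Dixon plot and slope-vs-[inhibitor] replot give Kic (dissociation from enzyme) and Kiu (from enzyme–substrate complex).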

The mark [5] stands for this setting: IC50 assay conditions, 10 μM oxo-lipid, UV-Vis 234/280 nm, LC-MS.
The mark [6] stands for this setting: IC50 assay conditions, 10 μM oxo-lipid, UV-Vis 234/280 nm.
The mark [7] stands for this setting: incubation conditions, 10 μM, on ice 15 minutes, HPLC and LC-MS.

SMILES strings stand for the structures. Entries after “also recorded” stand apart in the source; their conditions may differ. Like-named read-outs stand apart in the source and are kept apart here.

At s15-LOX-1, `CCCCC/C=C\C/C=C\C/C=C\C=C\C(=O)CCCC(=O)O` [5-oxo-ETE, 5-oxo-6,8,11,14-(E,Z,Z,Z)-eicosatetraenoic acid] gave an IC50 greater than 100 µM. For the same molecule, the substrate activity entry at h5-LOX, at h12-LOX [1] (setting [5]) and at h15-LOX-1 [2] (setting [6]) was “no change of absorbance at 234 nm or 280 nm” each time.
`CCCCC/C=C\CC(=O)/C=C/C=C\C/C=C\CCCC(=O)O` [12-oxo-ETE, 12-oxo-5,8,10,14-(Z,Z,E,Z)-eicosatetraenoic acid] registered an IC50 at s15-LOX-1 greater than 100 µM. The “mode of inhibition (time dependence)” value at h15-LOX-1 [3] is recorded as “irreversible inhibition”. The substrate activity result on h5-LOX is given as “no change of absorbance at 234 nm or 280 nm”. Further, the substrate activity result at h15-LOX-1 [2] (setting [6]) is listed as “no change of absorbance at 234 nm or 280 nm”. Besides, in the assay on cytosolic calcium levels, the “concentration with calcium effects (as low as)” value was 10 nM and the “concentration with effects on cytosolic calcium levels” value is 10 µM.
As for `CCCCCC(=O)/C=C/C=C\CCCCCCCC(=O)O` [13-oxo-ODE, 13-oxo-9,11-(Z,E)-octadecadienoic acid], the IC50 at s15-LOX-1 was greater than 100 µM; at LOX isozymes (read-out: IC50 for all LOXs, all LOXs studied), greater than 100 µM.
Take `CCCCCC(=O)/C=C/C=C\C/C=C\C/C=C\CCCC(=O)O` [15-oxo-ETE, 15-oxo-5,8,11,13-(Z,Z,Z,E)-eicosatetraenoic acid]: the IC50 at LOX isozymes (read-out: IC50 against the other LOX isozymes, LOX isozymes other than h12-LOX) was greater than 25 µM. The Ki on h12-LOX [4] (Kic) was 0.087 ± 0.008 µM; on h12-LOX [4] (Kiu), 2.1 ± 0.8 µM. Also, the “mode of inhibition (steady state)” value on h12-LOX [4] (steady state inhibition kinetics) is given as “mixed inhibitor; also recorded: mixed inhibition”. For the same molecule, the substrate activity entry at h5-LOX is “multiple oxidation products were formed”; on h12-LOX [1] (setting [5]), “not a substrate”; at h12-LOX [1] (setting [7]), “not a substrate”; at h15-LOX-1 [2] (setting [7]), “not a substrate”.
